Measurements: ChEMBL document CHEMBL1275595, “Antimicrobial activity of a halocidin-derived peptide resistant to attacks by proteases” (2010)
In brackets after ≈: the same amount, converted by molar mass. Activity calls are given as the source filed them. The rule behind the calls is not given here. Numbered stars: 1 amine (or outer) side, 2 acyl side, 3 side chain; on linkers, the order of the positions; unused ones are H or OH. Bridge positions count the residues as written; N and C are the ends. Square brackets hold non-standard residues; d marks the D form. Peptide text beside a SMILES is read from it. I, II: the chains in the order shown. Gly(αS-SH) = O=C([C@@H](N[*:1])S[*:3])[*:2]; Nva(4-oxo) = CC(=O)C[C@H](N)C(=O)O

Legend:
Staphylococcus aureus [1] = assay: Antimicrobial activity against methicillin-resistant Staphylococcus aureus CCARM 3696 by radial diffusion assay incubated with trypsin; type: functional, organism-based
Staphylococcus aureus [2] = assay: Antimicrobial activity against methicillin-resistant Staphylococcus aureus CCARM 3696 after 18 hrs by broth dilution method; type: functional; conditions: CCARM 3696, 18 h
In short: (§1)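 Broth dilution per CLSI. Bacteria were grown overnight to stationary phase in Mueller-Hinton broth and diluted in fresh MHB to 2 × 10^5 CFU/ml. Stocks at 640 μg/ml in 0.01% acetic acid were 2-fold serially diluted to 10 μg/ml, and 11 μl was added to 100 μl of bacteria. After 18 h at 37°C, MIC was the lowest concentration with no visible turbidity. Run in triplicate.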

Bacillus subtilis = assay: Antimicrobial activity against Bacillus subtilis KCTC 2213 after 18 hrs by broth dilution method; type: functional; conditions: KCTC 2213, 18 h
In short: (§2)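 Broth microdilution following CLSI recommendations. Bacteria were grown overnight to stationary phase in Mueller-Hinton broth, then diluted in fresh MHB to 2 × 10^5 CFU/ml. Peptide or antibiotic stocks of 640 μg/ml in 0.01% acetic acid were serially 2-fold diluted to 10 μg/ml, and each was added to the bacterial suspension at 11 μl per 100 μl. Plates were incubated 18 h at 37°C. MIC was taken as the lowest concentration giving no visible turbidity, in triplicate.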

Micrococcus luteus = assay: Antimicrobial activity against Micrococcus luteus KCTC 9341 after 18 hrs by broth dilution method; type: functional; conditions: KCTC 9341, 18 h; in short: as §2
Enterococcus faecium = assay: Antimicrobial activity against vancomycin-resistant Enterococcus faecium CCARM 5028 after 18 hrs by broth dilution method; type: functional; conditions: CCARM 5028, 18 h; in short: as §1
Listeria monocytogenes = assay: Antimicrobial activity against Listeria monocytogenes KCTC 19111 after 18 hrs by broth dilution method; type: functional; conditions: KCTC 19111, 18 h; in short: as §2
Pseudomonas aeruginosa = assay: Antimicrobial activity against multidrug-resistant Pseudomonas aeruginosa CCARM 2161 after 18 hrs by broth dilution method; type: functional; conditions: CCARM 2161, 18 h; in short: as §1
Escherichia coli = assay: Antimicrobial activity against Escherichia coli KCTC 1039 after 18 hrs by broth dilution method; type: functional; conditions: KCTC 1039, 18 h; in short: as §2
Klebsiella oxytoca = assay: Antimicrobial activity against Klebsiella oxytoca KCTC 1686 after 18 hrs by broth dilution method; type: functional; conditions: KCTC 1686, 18 h; in short: as §2
Citrobacter freundii = assay: Antimicrobial activity against Citrobacter freundii KCTC 2359 after 18 hrs by broth dilution method; type: functional; conditions: KCTC 2359, 18 h; in short: as §2
Salmonella enterica = assay: Antimicrobial activity against Salmonella enterica KCTC 2930 after 18 hrs by broth dilution method; type: functional; conditions: KCTC 2930, 18 h; in short: as §2
Staphylococcus aureus [3] = assay: Antimicrobial activity against methicillin-resistant Staphylococcus aureus CCARM 3696 by radial diffusion assay incubated with chymotrypsin; type: functional, organism-based

Compound	Activity (Staphylococcus aureus [1])	MIC (Staphylococcus aureus [2]) [µg/mL]	MIC (Bacillus subtilis) [µg/mL]	MIC (Micrococcus luteus) [µg/mL]	MIC (Enterococcus faecium) [µg/mL]	MIC (Listeria monocytogenes) [µg/mL]	MIC (Pseudomonas aeruginosa) [µg/mL]	MIC (Escherichia coli) [µg/mL]	MIC (Klebsiella oxytoca) [µg/mL]	MIC (Citrobacter freundii) [µg/mL]	MIC (Salmonella enterica) [µg/mL]	Activity (Staphylococcus aureus [3])
CC(=O)C[C@H](NC(=O)[C@H](CC(C)C)NC(=O)CNC(=O)[C@H](Cc1cnc[nH]1)NC(=O)[C@H](Cc1cnc[nH]1)NC(=O)[C@H](CC(C)C)NC(=O)[C@H](CC(C)C)NC(=O)[C@H](C)NC(=O)[C@H](CC(N)=O)NC(=O)[C@H](CC(C)C)NC(=O)[C@@H](N)Cc1c[nH]c2ccccc12)C(=O)N[C@@H](CSSC[C@H](NC(=O)[C@H](CC(N)=O)NC(=O)[C@H](CC(C)C)NC(=O)CNC(=O)[C@H](Cc1cnc[nH]1)NC(=O)[C@H](Cc1cnc[nH]1)NC(=O)[C@H](CC(C)C)NC(=O)[C@H](CC(C)C)NC(=O)[C@H](C)NC(=O)[C@H](CC(N)=O)NC(=O)[C@H](CC(C)C)NC(=O)[C@@H](N)Cc1c[nH]c2ccccc12)C(=O)N[C@@H](C)C(=O)N[C@@H](CCCCN)C(=O)O)C(=O)N[C@@H](C)C(=O)N[C@@H](CCCCN)C(=O)O (I: H-WLNALLHHGL[Nva(4-oxo)]CAK-OH / II: H-WLNALLHHGLNCAK-OH; disulfide I:12-II:12)	inactive											
CO/N=C(\C(=O)N[C@@H]1C(=O)N2C(C(=O)O)=C(CSc3nc(=O)c(O)nn3C)CS[C@H]12)c1csc(N)n1 [CEFTRIAXONE]		> 64	< 1	16 (≈ 28.9 µM)	> 64	< 1	> 64	< 1	< 1	2 (≈ 3.61 µM)	4 (≈ 7.21 µM)	
C[C@H]1[C@H](NC(=O)/C(=N\OC(C)(C)C(=O)O)c2csc(N)n2)C(=O)N1S(=O)(=O)O [AZTREONAM]		> 64	> 64	> 64	> 64	< 1	8 (≈ 18.4 µM)	< 1	< 1	4 (≈ 9.19 µM)	> 64	
CC(C)C[C@H](NC(=O)[C@H](CC(C)C)NC(=O)[C@H](C)NC(=O)[C@H](CC(N)=O)NC(=O)[C@H](CC(C)C)NC(=O)[C@H](Cc1c[nH]c2ccccc12)NC(=O)[C@@H](N)CCCCN)C(=O)O (H-KWLNALL-OH)												inactive
CC(C)C[C@H](NC(=O)CNC(=O)[C@H](Cc1cnc[nH]1)NC(=O)[C@@H](N)Cc1cnc[nH]1)C(=O)N[C@@H](CC(N)=O)C(=O)N[C@@H](CSSC[C@H](NC(=O)[C@H](CC(N)=O)NC(=O)[C@H](CC(C)C)NC(=O)CNC(=O)[C@H](Cc1cnc[nH]1)NC(=O)[C@@H](N)Cc1cnc[nH]1)C(=O)N[C@@H](C)C(=O)N[C@@H](CCCCN)C(=O)NCC(=O)N[C@H](C(=O)N[C@@H](CC(C)C)C(=O)N[C@@H](C)C(N)=O)C(C)C)C(=O)N[C@@H](C)C(=O)N[C@@H](CCCCN)C(=O)NCC(=O)N[C@H](C(=O)N[C@@H](CC(C)C)C(=O)N[C@@H](C)C(N)=O)C(C)C (I: H-HHGLNCAKGVLA-NH2 / II: H-HHGLNCAKGVLA-NH2; disulfide I:6-II:6)												Active
CC(C)(O/N=C(\C(=O)N[C@@H]1C(=O)N2C(C(=O)[O-])=C(C[n+]3ccccc3)CS[C@H]12)c1csc(N)n1)C(=O)O [CEFTAZIDIME]		> 64	4 (≈ 7.32 µM)	> 64	> 64	< 1	4 (≈ 7.32 µM)	< 1	< 1	8 (≈ 14.6 µM)	> 64	
CC(C)C[C@H](NC(=O)CNC(=O)[C@H](Cc1cnc[nH]1)NC(=O)[C@H](Cc1cnc[nH]1)NC(=O)[C@H](CC(C)C)NC(=O)[C@H](CC(C)C)NC(=O)[C@H](C)N)C(=O)N[C@@H](CC(N)=O)C(=O)N[C@@H](CSSC[C@H](NC(=O)[C@H](CC(N)=O)NC(=O)[C@H](CC(C)C)NC(=O)CNC(=O)[C@H](Cc1cnc[nH]1)NC(=O)[C@H](Cc1cnc[nH]1)NC(=O)[C@H](CC(C)C)NC(=O)[C@H](CC(C)C)NC(=O)[C@H](C)NC(=O)[C@H](CC(N)=O)NC(=O)[C@H](CC(C)C)NC(=O)[C@H](Cc1c[nH]c2ccccc12)NC(=O)[C@@H](N)CCCCN)C(=O)N[C@@H](C)C(=O)N[C@@H](CCCCN)C(=O)NCC(=O)N[C@H](C(=O)N[C@@H](CC(C)C)C(=O)N[C@@H](C)C(N)=O)C(C)C)C(=O)N[C@@H](C)C(=O)N[C@@H](CCCCN)C(=O)NCC(=O)N[C@H](C(=O)N[C@@H](CC(C)C)C(=O)N[C@@H](C)C(N)=O)C(C)C (I: H-KWLNALLHHGLNCAKGVLA-NH2 / II: H-ALLHHGLNCAKGVLA-NH2; disulfide I:13-II:9)		8 (≈ 2.24 µM)	4 (≈ 1.12 µM)	8 (≈ 2.24 µM)	4 (≈ 1.12 µM)	4 (≈ 1.12 µM)	8 (≈ 2.24 µM)	4 (≈ 1.12 µM)	4 (≈ 1.12 µM)	8 (≈ 2.24 µM)	4 (≈ 1.12 µM)	
CC(C)C[C@H](NC(=O)CNC(=O)[C@H](Cc1cnc[nH]1)NC(=O)[C@H](Cc1cnc[nH]1)NC(=O)[C@H](CC(C)C)NC(=O)[C@H](CC(C)C)NC(=O)[C@H](C)NC(=O)[C@H](CC(N)=O)NC(=O)[C@H](CC(C)C)NC(=O)[C@H](Cc1c[nH]c2ccccc12)NC(=O)[C@@H](N)CCCCN)C(=O)N[C@@H](CC(N)=O)C(=O)N[C@@H](CSSC[C@H](NC(=O)[C@H](CC(N)=O)NC(=O)[C@H](CC(C)C)NC(=O)CNC(=O)[C@H](Cc1cnc[nH]1)NC(=O)[C@H](Cc1cnc[nH]1)NC(=O)[C@H](CC(C)C)NC(=O)[C@H](CC(C)C)NC(=O)[C@H](C)NC(=O)[C@H](CC(N)=O)NC(=O)[C@H](CC(C)C)NC(=O)[C@H](Cc1c[nH]c2ccccc12)NC(=O)[C@@H](N)CCCCN)C(=O)N[C@@H](C)C(=O)N[C@@H](CCCCN)C(=O)NCC(=O)N[C@H](C(=O)N[C@@H](CC(C)C)C(=O)N[C@@H](C)C(N)=O)C(C)C)C(=O)N[C@@H](C)C(=O)N[C@@H](CCCCN)C(=O)O (I: H-KWLNALLHHGLNCAKGVLA-NH2 / II: H-KWLNALLHHGLNCAK-OH; disulfide I:13-II:13)	Active											
CC(C)C[C@H](NC(=O)CNC(=O)[C@H](Cc1cnc[nH]1)NC(=O)[C@H](Cc1cnc[nH]1)NC(=O)[C@H](CC(C)C)NC(=O)[C@H](CC(C)C)NC(=O)[C@H](C)NC(=O)[C@H](CC(N)=O)NC(=O)[C@H](CC(C)C)NC(=O)[C@H](Cc1c[nH]c2ccccc12)NC(=O)[C@@H](N)CCCCN)C(=O)N[C@@H](CC(N)=O)C(=O)N[C@@H](CSSC[C@H](NC(=O)[C@H](CC(N)=O)NC(=O)[C@H](CC(C)C)NC(=O)CNC(=O)[C@H](Cc1cnc[nH]1)NC(=O)[C@H](Cc1cnc[nH]1)NC(=O)[C@H](CC(C)C)NC(=O)[C@H](CC(C)C)NC(=O)[C@H](C)NC(=O)[C@H](CC(N)=O)NC(=O)[C@H](CC(C)C)NC(=O)[C@H](Cc1c[nH]c2ccccc12)NC(=O)[C@@H](N)CCCCN)C(=O)N[C@@H](C)C(=O)N[C@@H](CCCCN)C(=O)O)C(=O)N[C@@H](C)C(=O)N[C@@H](CCCCN)C(=O)O (I: H-KWLNALLHHGLNCAK-OH / II: H-KWLNALLHHGLNCAK-OH; disulfide I:13-II:13)	Active											
CC(C)C[C@H](NC(=O)CNC(=O)[C@H](Cc1cnc[nH]1)NC(=O)[C@H](Cc1cnc[nH]1)NC(=O)[C@H](CC(C)C)NC(=O)[C@H](CC(C)C)NC(=O)[C@H](C)NC(=O)[C@H](CC(N)=O)NC(=O)[C@H](CC(C)C)NC(=O)[C@H](Cc1c[nH]c2ccccc12)NC(=O)[C@@H](N)CCCCN)C(=O)N[C@@H](CC(N)=O)C(=O)N[C@@H](CSS[C@H](NC(=O)[C@H](CC(N)=O)NC(=O)[C@H](CC(C)C)NC(=O)CNC(=O)[C@H](Cc1cnc[nH]1)NC(=O)[C@H](Cc1cnc[nH]1)NC(=O)[C@H](CC(C)C)NC(=O)[C@H](CC(C)C)NC(=O)[C@H](C)NC(=O)[C@H](CC(N)=O)NC(=O)[C@H](CC(C)C)NC(=O)[C@@H](N)Cc1c[nH]c2ccccc12)C(=O)N[C@@H](C)C(=O)N[C@@H](CCCCN)C(=O)O)C(=O)N[C@@H](C)C(=O)N[C@@H](CCCCN)C(=O)O (I: H-KWLNALLHHGLNCAK-OH / II: H-WLNALLHHGLN[Gly(αS-SH)]AK-OH; disulfide I:13-II:12)	Active											
CC(C)C[C@H](NC(=O)CNC(=O)[C@H](Cc1cnc[nH]1)NC(=O)[C@H](Cc1cnc[nH]1)NC(=O)[C@H](CC(C)C)NC(=O)[C@H](CC(C)C)NC(=O)[C@H](C)NC(=O)[C@H](CC(N)=O)NC(=O)[C@H](CC(C)C)NC(=O)[C@H](Cc1c[nH]c2ccccc12)NC(=O)[C@@H](N)CCCCN)C(=O)N[C@@H](CC(N)=O)C(=O)N[C@@H](CSSC[C@H](NC(=O)[C@H](CC(N)=O)NC(=O)[C@H](CC(C)C)NC(=O)CNC(=O)[C@H](Cc1cnc[nH]1)NC(=O)[C@@H](N)Cc1cnc[nH]1)C(=O)N[C@@H](C)C(=O)N[C@@H](CCCCN)C(=O)NCC(=O)N[C@H](C(=O)N[C@@H](CC(C)C)C(=O)N[C@@H](C)C(N)=O)C(C)C)C(=O)N[C@@H](C)C(=O)N[C@@H](CCCCN)C(=O)NCC(=O)N[C@H](C(=O)N[C@@H](CC(C)C)C(=O)N[C@@H](C)C(N)=O)C(C)C (I: H-KWLNALLHHGLNCAKGVLA-NH2 / II: H-HHGLNCAKGVLA-NH2; disulfide I:13-II:6)												Active
